Laboratory results from ChEMBL document CHEMBL1687762, “Aerosol therapy with colistin methanesulfonate: a biopharmaceutical issue illustrated in rats” (Antimicrob Agents Chemother, 2010).

Columns and labels:
[1] = system: Rattus norvegicus; test: Volume of distribution at steady state in Sprague-Dawley rat at 15 mg/kg, iv; assay type: ADME, organism-based; parameters: dose 15 mg/kg, route intravenous; details: in vivo
Outline: (§1)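 CMS in 0.9% NaCl, 15 mg/kg, was given as an i.v. bolus through a femoral vein catheter to fasted male Sprague-Dawley rats (n=6). Arterial plasma was drawn at 0–180 min. CMS (measured as colistin after acid hydrolysis) and colistin were quantified by LC-MS/MS. Individual noncompartmental analysis; Vss = dose × AUMC / AUC².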

[2] = system: Rattus norvegicus; test: AUC in Sprague-Dawley rat assessed as Colistin level at 15 mg/kg, iv; assay type: ADME, organism-based, Plasma; parameters: dose 15 mg/kg, route intravenous; details: in vivo; outline: as §1
[3] = system: Rattus norvegicus; test: AUC in Sprague-Dawley rat assessed as Colistin level at 15 mg/kg administered via intratracheal nebulization; assay type: ADME, organism-based, Plasma; parameters: dose 15 mg/kg, route endotracheal; details: in vivo, inhaled_or_intranasal
Outline: (§2)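 Male Sprague-Dawley rats (280–350 g) were fasted 12 h, with a femoral catheter implanted the day before. Under isoflurane, 100 µl of CMS at 50 mg/ml in 0.4% NaCl (15 mg/kg) was sprayed intratracheally with a MicroSprayer (n=5). Arterial plasma was sampled from 0 to 300 min. CMS (after sulfuric acid hydrolysis) and colistin were measured by LC-MS/MS. Noncompartmental analysis: trapezoidal AUC, terminal log-linear half-life.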

[4] = system: Rattus norvegicus; test: Half life in Sprague-Dawley rat assessed as Colistin level at 15 mg/kg administered via intratracheal nebulization; assay type: ADME, organism-based; parameters: dose 15 mg/kg, route endotracheal; details: in vivo, inhaled_or_intranasal; outline: as §2
[5] = system: Rattus norvegicus; test: AUC in Sprague-Dawley rat at 15 mg/kg administered via intratracheal nebulization; assay type: ADME, organism-based, Plasma; parameters: dose 15 mg/kg, route endotracheal; details: in vivo, inhaled_or_intranasal; outline: as §2
[6] = system: Rattus norvegicus; test: Cmax in Sprague-Dawley rat at 15 mg/kg administered via intratracheal nebulization; assay type: ADME, organism-based; parameters: dose 15 mg/kg, route endotracheal; details: in vivo, inhaled_or_intranasal; outline: as §2
[7] = system: Rattus norvegicus; test: AUC in Sprague-Dawley rat at 15 mg/kg, iv; assay type: ADME, organism-based, Plasma; parameters: dose 15 mg/kg, route intravenous; details: in vivo; outline: as §1
[8] = system: Rattus norvegicus; test: Half life in Sprague-Dawley rat assessed as Colistin level at 15 mg/kg, iv; assay type: ADME, organism-based; parameters: dose 15 mg/kg, route intravenous; details: in vivo; outline: as §1
[9] = system: Rattus norvegicus; test: Half life in Sprague-Dawley rat at 15 mg/kg administered via intratracheal nebulization; assay type: ADME, organism-based; parameters: dose 15 mg/kg, route endotracheal; details: in vivo, inhaled_or_intranasal; outline: as §2
[10] = system: Rattus norvegicus; test: Half life in Sprague-Dawley rat at 15 mg/kg, iv; assay type: ADME, organism-based; parameters: dose 15 mg/kg, route intravenous; details: in vivo; outline: as §1
[11] = system: Rattus norvegicus; test: Bioavailability in Sprague-Dawley rat at 15 mg/kg administered via intratracheal nebulization; assay type: ADME, organism-based; details: in vivo, inhaled_or_intranasal
Outline: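 CMS bioavailability after intratracheal nebulization in rats (15 mg/kg) was taken as the mean CMS plasma AUC after nebulization divided by the mean CMS AUC after i.v. dosing at the same dose. It is reported as an average value.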

Vdss [1]: 0.33 L/kg | AUC [2]: 160 µg·min/mL | AUC [3]: 607 µg·min/mL | t1/2 [4]: 63.6 min | AUC [5]: 756 µg·min/mL | Cmax [6]: 5600 ng/mL | AUC [7]: 1079 µg·min/mL | t1/2 [8]: 35.5 min | t1/2 [9]: 21 min | t1/2 [10]: 22 min | F [11]: 70%
Sequence: COLISTIMETHATE SODIUM
